Source: PubChem BioAssay
AHR activator: activators of human aryl hydrocarbon receptor | P35869 | AHR-responsive luciferase reporter cells, luminescence | activation, % at 5 µM | actives 2.5% (n = 320,000); in the data active = activation above about 47%;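 also: 0% = vehicle wells and 100% = reference agonist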
HIF act: HIF pathway transcriptional activation; U2OS HRE-luciferase reporter, luminescence; normalized: DMSO 0%, desferrioxamine 100%; activation, % at 7.5 µM (by protocol); actives 0.32% (n = 300,000);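 active = mean activation of at least 10% of the iron chelator positive control signal, with at least half of replicates also reaching 10%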
SR-BI HDL uptake: blocks mouse SR-BI lipid uptake from DiI-HDL | Q61009 | ldlA[mSR-BI] CHO cells, DiI-HDL uptake fluorescence, 3 h | inhibition, % at 12.5 µM | actives 0.96% (n = 320,000) | AID 488896;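 active = mean replicate inhibition of at least 70% and a set share of replicates each scoring 70 or more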;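 also: 0% = median of neutral control wells and 100% = median of positive control wells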
FXN GAA850 act: activators of GAA850 frataxin (FXN) promoter; AID 540364; HEK293 lucGAA850 FXN promoter luciferase reporter, 24 h; percent of 10 µM SAHA response; actives 0.56% (n = 360,000); activation, % at 6 µM;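 active = activation above the average of all compounds screened plus 3 SD, cutoff fixed separately per campaign, cut at about 7.5% in these data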;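 also: 0% = DMSO wells and 100% = 10 µM SAHA wells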
ABCB6 inh MLPCN: inhibitors of human ABC transporter ABCB6 | Q9NP58 | fluorescence ratio to DMSO, % at 10 µM | actives 0.19% (n = 360,000) | K562-ABCB6 porphyrin accumulation, flow cytometry, 1 h; active compounds read low;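 active = fluorescence ratio to DMSO below 75%, the collection mean minus 3 SD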;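 also: signal is porphyrin accumulated inside mitochondria; 100% equals median channel fluorescence of DMSO control wells; lower ratio means ABCB6 inhibition with less porphyrin fluorescence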
SR-BI DiI-HDL act: SR-BI HDL lipid transfer activation | actives 0.096% (n = 320,000) | CHO ldlA[mSR-BI] cells, DiI-HDL uptake fluorescence, 3 h; 100 = double the neutral-control signal | activation, % at 12.5 µM;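 active = mean replicate activation of at least 60% and every replicate at or above 60%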;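 also: 0% = median plate neutral-control signal and 100% = twice that signal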
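Material – SR-BI-overexpressing, LDLR-lacking CHO cells · Medium – BSA-supplemented, HEPES-buffered Ham's F12, pH 7.4 · Doses – single concentration · Times – compound with DiI-HDL co-incubation, 3 h at 37 °C · Measured by – bottom-read fluorescence, 550/595 nm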
* marks the source's active call; other numbers are inactive results. A selection: hits, their analogues and other compounds. The true share with any hit is near 3.9%.

`CSc1cccc(NC(=O)c2sc3nc4n(c(=O)c3c2C)CCC4)c1` gave AHR activator -6, HIF act 4, SR-BI HDL uptake 18, FXN GAA850 act 5, ABCB6 inh MLPCN 93 and SR-BI DiI-HDL act -18.
O=C(Nc1nccs1)c1c(O)c2c([nH]c1=O)CCCC2 was read as AHR activator 3, FXN GAA850 act 3 and ABCB6 inh MLPCN 99.
O=[N+]([O-])c1ccccc1/C=C/C=N/Nc1nc(N2CCCCC2)nc(N2CCCCC2)n1 was read as AHR activator 2, HIF act 0, SR-BI HDL uptake 79*, FXN GAA850 act 1, ABCB6 inh MLPCN 96 and SR-BI DiI-HDL act -79.
Screening C/C(=N\Nc1ccc([N+](=O)[O-])cc1)c1ccc(-n2nncc2C)cc1 returned AHR activator 50*, HIF act 0, SR-BI HDL uptake 44, FXN GAA850 act 3, ABCB6 inh MLPCN 104 and SR-BI DiI-HDL act -44.
Cc1cccc(CS(=O)(=O)c2ncc(Cl)c(C(=O)NCc3ccccc3)n2)c1 was read as AHR activator 1, HIF act 6, SR-BI HDL uptake -8, FXN GAA850 act -2, ABCB6 inh MLPCN 97 and SR-BI DiI-HDL act 8.
For S=C1Cc2ccccc2N1 the results were HIF act 0, SR-BI HDL uptake 97*, FXN GAA850 act -7, ABCB6 inh MLPCN 104 and SR-BI DiI-HDL act -97.
COc1ccc(-c2nc3c(Br)c(N)c(Br)cc3o2)cc1 was read as AHR activator 49*, SR-BI HDL uptake 32, FXN GAA850 act 7, ABCB6 inh MLPCN 101 and SR-BI DiI-HDL act -32.
Screening Cc1nnc(NC(=O)c2cccc(F)c2)s1 returned AHR activator 1, HIF act 0, SR-BI HDL uptake -5, FXN GAA850 act 0, ABCB6 inh MLPCN 103 and SR-BI DiI-HDL act 5.
